According to ChEMBL document CHEMBL1687933, “Synthesis and pharmacological evaluation of fluorine-containing D₃ dopamine receptor ligands” (J Med Chem, 2011):

Experiments:
Homo sapiens = species: Homo sapiens; assay: Selectivity ratio of Ki for human D2 receptor to Ki for human D3 receptor
How it was run: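 Selectivity index is Ki(D2)/Ki(D3). Both Ki values come from [125I]IABN competition on membranes of HEK 293 cells stably expressing the human receptor. Incubation was 60 min at 37°C at pH 7.5, with Cheng–Prusoff correction.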

D(4) dopamine receptor = target: T1, D(4) dopamine receptor (Homo sapiens, UniProt P21917); assay: Binding affinity to human D4 receptor transfected in human HEK293 cells by gamma-counting; assay type: cell-based
T1 sequence (P21917 whole entry): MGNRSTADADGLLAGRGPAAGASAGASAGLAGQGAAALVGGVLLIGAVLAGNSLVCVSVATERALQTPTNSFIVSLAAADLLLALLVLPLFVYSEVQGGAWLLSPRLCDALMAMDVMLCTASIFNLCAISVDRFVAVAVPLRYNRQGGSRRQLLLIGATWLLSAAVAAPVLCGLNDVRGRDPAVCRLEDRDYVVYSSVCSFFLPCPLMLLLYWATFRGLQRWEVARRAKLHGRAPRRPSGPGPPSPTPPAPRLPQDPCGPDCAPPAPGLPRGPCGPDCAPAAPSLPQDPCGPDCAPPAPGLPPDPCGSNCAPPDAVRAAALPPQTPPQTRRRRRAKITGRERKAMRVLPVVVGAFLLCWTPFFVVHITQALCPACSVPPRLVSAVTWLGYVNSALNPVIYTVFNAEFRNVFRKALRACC
How it was run: (§1)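 Nonspecific binding defined with 20 µM (+)-butaclamol. Inhibitor spans 5 log units at two points per decade, in triplicate. Filtration and gamma counting. One-site IC50 converted to Ki by Cheng–Prusoff. At least three independent experiments.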

[1] = Partition coefficient, log P of the compound; assay type: physicochemical; conditions: octanol/water
D(2) dopamine receptor = D(2) dopamine receptor (Homo sapiens, UniProt P14416); assay: Displacement of [125I]-IABN from human D2 receptor transfected in human HEK 293 cells by gamma-counting; assay type: cell-based, HEK293; how it was run: as §1
Sequence of D(2) dopamine receptor (P14416 whole entry): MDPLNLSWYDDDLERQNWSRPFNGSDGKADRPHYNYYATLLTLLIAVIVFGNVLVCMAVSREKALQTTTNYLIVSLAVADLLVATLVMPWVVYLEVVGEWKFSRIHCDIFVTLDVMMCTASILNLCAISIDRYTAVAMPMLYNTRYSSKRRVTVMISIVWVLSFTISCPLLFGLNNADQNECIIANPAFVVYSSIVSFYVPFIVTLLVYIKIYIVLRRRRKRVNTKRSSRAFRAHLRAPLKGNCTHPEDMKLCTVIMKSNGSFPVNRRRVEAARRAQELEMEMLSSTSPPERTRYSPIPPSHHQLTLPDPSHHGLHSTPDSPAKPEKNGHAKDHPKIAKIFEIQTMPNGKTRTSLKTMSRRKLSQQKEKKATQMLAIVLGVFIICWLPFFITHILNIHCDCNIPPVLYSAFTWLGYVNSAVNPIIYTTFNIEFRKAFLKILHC

D(3) dopamine receptor = D(3) dopamine receptor (Homo sapiens, UniProt P35462); assay: Displacement of [125I]-IABN from human D3 receptor transfected in human HEK 293 cells by gamma-counting; assay type: cell-based, HEK293; how it was run: as §1
Sequence of D(3) dopamine receptor (P35462 whole entry): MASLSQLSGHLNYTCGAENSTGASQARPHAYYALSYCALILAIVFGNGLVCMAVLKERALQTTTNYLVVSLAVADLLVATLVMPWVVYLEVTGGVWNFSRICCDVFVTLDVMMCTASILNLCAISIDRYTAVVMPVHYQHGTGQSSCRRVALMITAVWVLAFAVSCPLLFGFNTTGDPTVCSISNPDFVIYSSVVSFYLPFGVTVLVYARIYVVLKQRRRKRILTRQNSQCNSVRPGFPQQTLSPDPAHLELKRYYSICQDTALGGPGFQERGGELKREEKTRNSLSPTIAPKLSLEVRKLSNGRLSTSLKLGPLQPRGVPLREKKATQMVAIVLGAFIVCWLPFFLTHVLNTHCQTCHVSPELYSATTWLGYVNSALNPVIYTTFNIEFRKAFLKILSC

[2] = target: Sigma non-opioid intracellular receptor 1 (Cavia porcellus, UniProt Q60492); assay: Displacement of [3H]-pentazocine from guinea pig sigma1 receptor by liquid scintillation counting
Sequence of Sigma non-opioid intracellular receptor 1 (Q60492 whole entry): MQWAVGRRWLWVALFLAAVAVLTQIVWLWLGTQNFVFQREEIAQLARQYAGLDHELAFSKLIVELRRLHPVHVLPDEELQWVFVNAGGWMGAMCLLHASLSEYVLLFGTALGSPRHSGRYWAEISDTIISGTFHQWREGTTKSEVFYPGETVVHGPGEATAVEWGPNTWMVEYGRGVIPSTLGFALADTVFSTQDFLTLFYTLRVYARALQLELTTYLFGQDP
How it was run: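 Guinea pig brain membranes (~300 µg protein) incubated with ~5 nM (+)-[3H]-pentazocine for 90 min at room temperature in Tris-HCl/NaCl/EDTA pH 7.4. […] Filtration and scintillation counting. IC50 taken from a one-site fit.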

Structure (SMILES) | Ratio Ki (Homo sapiens) | Ki (D(4) dopamine receptor) | logP [1] | Ki (D(2) dopamine receptor) | Ki (D(3) dopamine receptor) | Ki [2]
O=C(NC/C=C/CN1CCN(c2ccccc2OCCF)CC1)c1ccc(-c2ccsc2)cc1 | 64 | 182 nM | 4.74 | 70.5 nM | 1.1 nM | 7780 nM
COc1ccccc1N1CCN(C/C=C/CNC(=O)c2cc(I)ccc2OCCF)CC1 | 1.2 |  | 4.73 | 13.2 nM | 10.9 nM | 
CN(C)c1ccc(C(=O)NCCCCN2CCN(c3ccccc3OCCF)CC2)cc1 |  | 890 nM | 3.75 | 15.1 nM | 0.65 nM | 1960 nM
CN(C)c1ccc(C(=O)NC/C=C/CN2CCN(c3ccccc3OCCF)CC2)cc1 | 9.8 |  | 3.83 | 35.2 nM | 3.6 nM | 
COc1ccccc1N1CCN(CCCCNC(=O)c2ccc(OCCOCCOCCF)cc2)CC1 | 12.2 | 2100 nM | 2.72 | 52 nM | 4.2 nM | 4870 nM
O=C(NC/C=C/CN1CCN(c2ccccc2OCCF)CC1)c1ccc(OCCF)cc1 | 4.5 |  | 3.81 | 37.9 nM | 8.4 nM | 
COc1ccccc1N1CCN(C/C=C/CNC(=O)c2ccc(OCCOCCF)cc2)CC1 | 3.3 |  | 3.16 | 59.2 nM | 18.2 nM | 
COc1ccccc1N1CCN(C/C=C/CNC(=O)c2ccc(CCF)cc2)CC1 | 5.2 |  | 3.43 | 131 nM | 24.9 nM | 
COc1ccccc1N1CCN(CCCCNC(=O)c2ccc(OCCOCCF)cc2)CC1 |  |  | 3.08 |  | 6.2 nM | 
O=C(NCCCCN1CCN(c2ccccc2OCCF)CC1)c1ccc(-c2ccsc2)cc1 |  | 246 nM | 4.67 |  |  | 20900 nM
O=C(NCCCCN1CCN(c2ccccc2OCCF)CC1)c1ccc(OCCOCCF)cc1 |  |  | 3.34 | 14.2 nM | 2.5 nM | 
COc1ccccc1N1CCN(CCCCNC(=O)c2ccc(CCF)cc2)CC1 |  | 804 nM | 2.94 | 54.5 nM | 2.4 nM | 3540 nM
COc1ccccc1N1CCN(C/C=C/CNC(=O)c2cc(C)ccc2OCCF)CC1 | 1 |  | 3.66 | 17.8 nM | 18.5 nM | 
COc1ccccc1N1CCN(C/C=C/CNC(=O)c2cc(Br)cc(OC)c2OCCF)CC1 | 4.2 |  | 4.15 | 57.6 nM | 13.8 nM | 
COc1ccccc1N1CCN(C/C=C/CNC(=O)c2cc(Br)ccc2OCCF)CC1 | 1 |  | 4.49 | 13.4 nM | 13.6 nM | 
COc1ccccc1N1CCN(CCCCNC(=O)c2ccc(OCCF)cc2)CC1 | 25 | 1400 nM | 3.48 | 27.1 nM | 1.1 nM | 4780 nM
O=C(NCCCCN1CCN(c2ccccc2OCCF)CC1)c1ccc(OCCF)cc1 |  | 990 nM | 3.73 | 15.1 nM | 0.52 nM | 4360 nM
O=C(NCCCCN1CCN(c2ccccc2OCCF)CC1)c1ccc(CCF)cc1 | 3.1 |  | 3.68 | 21.4 nM | 6.9 nM | 
O=C(NCCCCN1CCN(c2ccccc2OCCF)CC1)c1ccc(OCCOCCOCCF)cc1 | 6.1 |  | 2.98 | 31.7 nM | 5.2 nM | 
COc1ccccc1N1CCN(C/C=C/CNC(=O)c2ccc(OCCF)cc2)CC1 | 8.9 |  | 3.55 | 55.3 nM | 6.2 nM | 
O=C(NC/C=C/CN1CCN(c2ccccc2OCCF)CC1)c1ccc(OCCOCCF)cc1 | 3.3 |  | 3.41 | 64.8 nM | 19.6 nM | 
COc1ccccc1N1CCN(CCCCNC(=O)c2ccc(N(C)C)cc2)CC1 | 43 | 896 nM | 3.09 | 34.4 nM | 0.8 nM | 1260 nM
O=C(NC/C=C/CN1CCN(c2ccccc2OCCF)CC1)c1ccc(CCF)cc1 | 16.1 | 890 nM | 3.61 | 17.7 nM | 1.1 nM | 7200 nM
